Measurements taken from ChEMBL document CHEMBL1138880, “Synthesis of DNA-directed pyrrolidinyl and piperidinyl confined alkylating chloroalkylaminoanthraquinones: potential for development of tumor-selective N-oxides” (J Med Chem, 2006).
The source made the active and inactive calls. No cut-off for these calls is given here.

Assays:
A2780 [1] = test: Inhibition of cisplatin-resistant A2780 cell growth; type: functional, cell-based; details: Homo sapiens
A2780 [2] = test: Resistance factor, IC50 for A2780/cp70 cells/ IC50 for A2780 cells; type: functional, Homo sapiens
A2780 [3] = test: Inhibition of A2780 cell growth; type: functional, cell-based; details: Homo sapiens
A2780 [4] = test: Inhibition of Doxorubicin-resistant A2780 cell growth; type: functional, cell-based; details: Homo sapiens
[5] = test system: Panel NCI-60 (60 carcinoma cell lines); test: Cytotoxicity against NCI60 cell line; type: functional; details: Homo sapiens
A2780 [6] = test: Resistance factor, IC50 for A2780 AD cells/ IC50 for A2780 cells; type: functional, Homo sapiens
Nucleic Acid [7] = test: Ability to interstand cross-link DNA by agarose gel cross-link assay; type: nucleic-acid assay
How it was run: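 Linearised, 5′-end 32P-labelled pBR322 DNA (~100 ng) incubated with drug (0.01-10 µM final) in TEOA buffer at 37 °C for 1 h, then stopped. DNA was precipitated, heat-denatured in strand separation buffer (95 °C, 2 min), run on 0.8% agarose at 40 V overnight and autoradiographed. Cross-linked DNA was quantified by densitometry as the mean of three replicates.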

Nucleic Acid [8] = test: Induction of DNA unwinding by agarose gel based supercoiled plasmid pBR322 DNA mobility assay; type: nucleic-acid assay
How it was run: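 Circular supercoiled pBR322 (250 ng) with compound in reaction buffer (Tris-HCl pH 7.9, NaCl, KCl, MgCl2, EDTA, BSA, ATP), 30 °C for 15 min; stopped, run on 0.8% agarose in 1× TAE at 100 V for 3 h, EtBr-stained 30 min, visualized under UV.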

Nucleic Acid [9] = test: Ability to interstand cross-link DNA upto 100 uM by agarose gel cross-link assay; type: nucleic-acid assay
How it was run: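 Agarose gel interstrand cross-link assay on linearised, 5′-end 32P-labelled pBR322 in TEOA buffer at 37 °C. Drug was tested across concentrations up to 100 µM and times up to 24 h. DNA was strand-separated at 95 °C, then run on 0.8% agarose and autoradiographed.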

Nucleic Acid [10] = test: Alkylation of DNA at 10 uM after 24 hrs by Taq polymerase stop assay; type: nucleic-acid assay
How it was run: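 Linearised pBR322 was treated with drug for 24 h; the screening range was 1 nM-10 µM. Treated DNA was extended with labelled SRM primer and Taq polymerase over 30 cycles (95 °C 1 min, 58 °C 1 min, 74 °C). Products were run on a denaturing gel in TBE at 55 °C with mechlorethamine and untreated DNA, then autoradiographed to map guanine alkylation sites.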

| SMILES | IC50 (A2780 [1]) [µM] | IC50 (A2780 [3]) [µM] | IC50 (A2780 [4]) [µM] | Activity (Nucleic Acid [8]) | Ratio IC50 (A2780 [2]) | GI50 [5] [µM] | Ratio IC50 (A2780 [6]) | Activity (Nucleic Acid [7]) | Activity (Nucleic Acid [9]) | Activity (Nucleic Acid [10]) |
| --- | --- | --- | --- | --- | --- | --- | --- | --- | --- | --- |
| O=C1c2c(O)ccc(O)c2C(=O)c2c(NCCN3CCCCC3)ccc(NCCN3CCCCC3)c21 | > 1 | > 1 | > 1 |  |  |  |  |  |  |  |
| O=C1c2ccccc2C(=O)c2c(NCCN3CCCC3CCl)cccc21 (stereo not drawn) | > 1 | > 1 | > 1 |  |  |  |  |  |  |  |
| O=C1c2c(O)ccc(O)c2C(=O)c2c(NCCN3CCCCC3CCl)ccc(NCCN3CCCCC3CCl)c21 (stereo not drawn) | > 1 | 0.178 | > 1 |  |  |  |  | Time-dependent effect |  |  |
| O=C1c2ccccc2C(=O)c2c(NCCN3CCCC3CO)cccc21 (stereo not drawn) | > 1 | > 1 | > 1 |  |  |  |  |  |  |  |
| O=C1c2c(O)ccc(O)c2C(=O)c2c(NCC[N+]3([O-])CCCCC3CCl)ccc(NCC[N+]3([O-])CCCCC3CCl)c21 (stereo not drawn) | > 1 | > 1 | > 1 | inactive |  |  |  |  |  |  |
| CN(C)CCNc1ccc(NCCN2C(CCl)CCCC2CCl)c2c1C(=O)c1c(O)ccc(O)c1C2=O (stereo not drawn) | 0.357 | 0.024 | 0.106 |  | 14.9 |  | 4.4 |  |  |  |
| O=C1c2c(O)ccc(O)c2C(=O)c2c(NCCN3CCCC(CCl)C3)ccc(NCCN3CCCC(CCl)C3)c21 (stereo not drawn) | > 1 | > 1 | > 1 |  |  |  |  |  | inactive | inactive |

More lines, main results first:

| IC50 (A2780 [1]) [µM] | IC50 (A2780 [3]) [µM] | IC50 (A2780 [4]) [µM] | Activity (Nucleic Acid [8]) | SMILES | Ratio IC50 (A2780 [2]) | GI50 [5] [µM] | Ratio IC50 (A2780 [6]) | Activity (Nucleic Acid [7]) | Activity (Nucleic Acid [9]) | Activity (Nucleic Acid [10]) |
| --- | --- | --- | --- | --- | --- | --- | --- | --- | --- | --- |
| > 0.59 | 0.74 | > 1 |  | O=C1c2c(O)ccc(O)c2C(=O)c2c(NCCN3CCCCC3CO)ccc(NCCN3CCCCC3CO)c21 (stereo not drawn) | 0.9 |  |  |  |  |  |
| 0.063 | 0.009 | 0.075 |  | CN(C)CCNc1ccc(NCCN2CCCC(Cl)C2)c2c1C(=O)c1c(O)ccc(O)c1C2=O (stereo not drawn) | 7 | 0.182 | 8.3 |  |  |  |
| 0.069 | 0.04 | 0.091 |  | CN(C)CCNc1ccc(NCCN2CCCCC2CCl)c2c1C(=O)c1c(O)ccc(O)c1C2=O (stereo not drawn) | 1.7 |  | 2.3 |  |  |  |
| 0.07 | 0.07 | > 1 |  | O=C1c2c(O)ccc(O)c2C(=O)c2c(NCCN3CCCC(CO)C3)ccc(NCCN3CCCC(CO)C3)c21 (stereo not drawn) | 1 |  |  |  |  |  |
| 0.079 | 0.029 | 0.292 |  | CN(C)CCNc1ccc(NCCN2CCCC2CCl)c2c1C(=O)c1c(O)ccc(O)c1C2=O (stereo not drawn) | 2.7 | 0.096 | 10.1 |  |  |  |
| 0.096 | 0.068 | 0.342 |  | CN(C)CCNc1ccc(NCCN2CCC(Cl)C2)c2c1C(=O)c1c(O)ccc(O)c1C2=O (stereo not drawn) | 1.4 |  | 5 |  |  |  |
| 0.003 | 0.0075 | 0.061 |  | COc1cccc2c1C(=O)c1c(O)c3c(c(O)c1C2=O)C[C@@](O)(C(=O)CO)C[C@@H]3O[C@H]1C[C@H](N)[C@H](O)[C@H](C)O1 [DOXORUBICIN] | 0.4 |  | 8.1 |  |  |  |
| 0.535 | 0.576 | 0.426 |  | CN(C)CCNc1ccc(NCCN2CCC(Cl)CC2)c2c1C(=O)c1c(O)ccc(O)c1C2=O | 0.9 |  | 0.7 |  |  | inactive |
